The results in this text go back to ChEMBL document CHEMBL4196188, “GEX1A, a Polyketide from Streptomyces chromofuscus, Corrects the Cellular Defects Associated with Niemann-Pick Type C1 in Human Fibroblasts” (J Nat Prod, 2018).

For orientation: MRT means the average time that molecules of a dose stay in the body.

The target in data set [1] is Splicing factor 3B subunit 1 (Homo sapiens) (UniProt O75533). In words: Binding affinity to SAP155 in human GM18453 cells harboring NPC1 mutant assessed as increase in 100 kDa NPC1 protein expression at 50 nM pretreated for 48 hrs followed by endoglycosidase H addition and measured after overnight incubation by Western blot analysis relative to control. The data set is classed as cell-based. The essentials: (§1)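 GM18453 fibroblasts were exposed 48 h to 50 nM compound, SAHA 5 μM or DMSO 0.1%. 25 μg lysate was denatured 10 min at 65°C, digested with Endo H (1000 U) about 18 h at 37°C, then run on SDS-PAGE. Blots were probed with rabbit anti-NPC1. Isoforms were quantified by densitometry against DMSO control across four independent experiments.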
Chain of Splicing factor 3B subunit 1 (Homo sapiens) (O75533 whole entry, canonical isoform): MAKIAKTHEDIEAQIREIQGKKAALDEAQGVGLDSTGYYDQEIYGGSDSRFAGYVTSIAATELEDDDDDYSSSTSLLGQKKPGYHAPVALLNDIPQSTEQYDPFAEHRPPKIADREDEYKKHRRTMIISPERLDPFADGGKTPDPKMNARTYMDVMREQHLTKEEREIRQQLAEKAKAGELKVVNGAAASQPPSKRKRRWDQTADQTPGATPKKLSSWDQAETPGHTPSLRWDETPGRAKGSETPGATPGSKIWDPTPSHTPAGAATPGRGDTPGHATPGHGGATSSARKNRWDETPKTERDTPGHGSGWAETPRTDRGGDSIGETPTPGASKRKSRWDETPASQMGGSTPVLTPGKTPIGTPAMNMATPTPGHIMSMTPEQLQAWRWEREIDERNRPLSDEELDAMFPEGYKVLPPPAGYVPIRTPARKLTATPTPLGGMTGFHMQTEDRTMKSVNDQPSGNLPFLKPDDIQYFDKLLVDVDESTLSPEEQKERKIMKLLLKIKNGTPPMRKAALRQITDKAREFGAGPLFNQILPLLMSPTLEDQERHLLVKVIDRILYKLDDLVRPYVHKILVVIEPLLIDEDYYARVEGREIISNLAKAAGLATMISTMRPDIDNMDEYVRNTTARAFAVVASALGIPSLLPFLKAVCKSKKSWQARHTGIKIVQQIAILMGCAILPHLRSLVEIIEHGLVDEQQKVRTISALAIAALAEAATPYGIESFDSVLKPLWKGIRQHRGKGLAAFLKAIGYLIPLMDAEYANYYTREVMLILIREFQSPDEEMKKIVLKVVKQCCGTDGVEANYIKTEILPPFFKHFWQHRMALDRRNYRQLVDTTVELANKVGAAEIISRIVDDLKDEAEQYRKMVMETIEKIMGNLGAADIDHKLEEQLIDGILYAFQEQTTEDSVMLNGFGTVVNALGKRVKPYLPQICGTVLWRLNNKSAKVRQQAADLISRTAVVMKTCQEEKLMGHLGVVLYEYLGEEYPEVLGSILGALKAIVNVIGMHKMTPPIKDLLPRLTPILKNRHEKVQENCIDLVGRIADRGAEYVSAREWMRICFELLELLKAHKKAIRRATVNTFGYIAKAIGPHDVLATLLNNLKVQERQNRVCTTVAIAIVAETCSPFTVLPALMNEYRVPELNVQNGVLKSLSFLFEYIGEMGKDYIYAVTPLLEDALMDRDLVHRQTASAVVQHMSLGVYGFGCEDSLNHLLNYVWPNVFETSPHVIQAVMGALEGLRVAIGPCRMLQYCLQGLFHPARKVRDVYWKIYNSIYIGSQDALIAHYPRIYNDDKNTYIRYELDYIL
Background: A western blot detects proteins with antibodies after separation by electrophoresis.

Data set [2] has the same target. In words: Binding affinity to SAP155 in human GM18453 cells harboring NPC1 mutant assessed as increase in 250 kDa NPC1 protein expression at 50 nM pretreated for 48 hrs followed by endoglycosidase H addition and measured after overnight incubation by Western blot analysis. The data set is classed as cell-based. The essentials:
as §1

Data set [3] can be described thus: Cytotoxicity against human GM18453 cells harboring NPC1 mutant assessed as effect on cell shape at 5 uM. In kind it is cell-based. The essentials:
(§2)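 GM18453 NPC1-mutant fibroblasts were exposed for 48 h to 1 nM–5 μM compound, with DMSO vehicle and SAHA (5 μM) positive control. Cells were fixed, stained with filipin for unesterified cholesterol, and imaged by automated fluorescence microscopy. Filipin area sum per cell count was taken from four images per condition across four independent replicates.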

Data set [4] can be described thus: Cytotoxicity against human GM18453 cells harboring NPC1 mutant assessed as effect on nuclei shape at 5 uM. In kind it is cell-based. The essentials:
as §2

Data set [5] in a line: Stability in mouse liver microsomes. In kind it is ADME, microsome. (Microsomes from liver hold many membrane-bound enzymes, among them those of drug oxidation.)
Data set [6] is described as follows: Protein binding in human plasma. In kind it is ADME, cell-free.
Data set [7] has as its target Splicing factor 3B subunit 1 (Homo sapiens) (UniProt O75533). In words: Binding affinity to SAP155 in human GM18453 cells harboring NPC1 mutant assessed as increase in 120 kDa NPC1 protein expression at 50 nM measured after 48 hrs by Western blot analysis. In kind it is cell-based. The essentials: (§3)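 GM18453 fibroblasts were treated 48 h at 37°C, 5% CO2 with 50 nM compound, SAHA 5 μM or DMSO 0.1% v/v, then lysed in RIPA with protease inhibitors. 25–50 μg protein was run on 4–20% SDS-PAGE, blotted to PVDF and probed with rabbit polyclonal C-terminal anti-NPC1 (1:1000, overnight, 4°C). Detection used HRP anti-rabbit and ECL film.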

Data set [8] shares this target. Description: Binding affinity to SAP155 in human GM18407 cells harboring NPC1 R404Q/M1142T mutant assessed as restoration of cholesterol trafficking at 0.001 to 5 uM after 48 hrs by filipin-staining based fluorescence microscopic analysis. In kind it is cell-based.
The target is the same in data set [9]. Description: Binding affinity to SAP155 in human GM18453 cells harboring NPC1 mutant assessed as increase in 180 kDa NPC1 protein expression at 50 nM measured after 48 hrs by Western blot analysis. The data set is classed as cell-based. The essentials: as §3
The nature of data set [10]: Mean residence time in ICR mouse at 2 mg/kg by LC-MS/MS analysis. To be noted: in vivo. In kind it is ADME, organism-based.
Data set [11] has as its target Splicing factor 3B subunit 1 (Homo sapiens) (UniProt O75533). Description: Binding affinity to SAP155 in human GM18453 cells harboring NPC1 mutant assessed as increase in 100 kDa NPC1 protein expression at 50 nM measured after 48 hrs by Western blot analysis. In kind it is cell-based. The essentials: as §3
Data set [12] in a line: Permeability in human Caco2 cells. Particulars: caco-2. In kind it is ADME, cell-based. On the technique in general: Caco-2 monolayers are a common model of the intestinal barrier.
In data set [13] the target is Splicing factor 3B subunit 1 (Homo sapiens) (UniProt O75533). Description: Binding affinity to SAP155 in human GM18453 cells harboring NPC1 mutant assessed as restoration of cholesterol trafficking at 50 nM after 48 hrs by filipin-staining based fluorescence microscopic analysis. The data set is classed as cell-based. The essentials: as §2
The nature of data set [14]: Aqueous solubility of the compound in HBSS solution. In kind it is physicochemical. Particulars: buffer.
Data set [15] is described as follows: Stability in human liver microsomes. The data set is classed as ADME, microsome.
Data set [16] addresses Splicing factor 3B subunit 1 (Homo sapiens) (UniProt O75533). In words: Binding affinity to SAP155 in human GM18453 cells harboring NPC1 mutant assessed as increase in 180 kDa NPC1 protein expression at 50 nM pretreated for 48 hrs followed by endoglycosidase H addition and measured after overnight incubation by Western blot analysis. The data set is classed as cell-based. The essentials:
as §1

Data set [17] in a line: Protein binding in mouse plasma. In kind it is ADME, cell-free.
Data set [18] has as its target Splicing factor 3B subunit 1 (Homo sapiens) (UniProt O75533). Description: Binding affinity to SAP155 in human GM18453 cells harboring NPC1 mutant assessed as increase in 180 kDa NPC1 protein expression at 50 nM pretreated for 48 hrs followed by PNGaseF addition and measured after overnight incubation by Western blot analysis. The data set is classed as cell-based. The essentials:
(§4)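 After 48 h exposure of GM18453 fibroblasts to 50 nM compound (controls SAHA 5 μM, DMSO 0.1%), 25 μg lysate with SDS, DTT and Tris-HCl pH 8 was digested with PNGase F (1000 U) about 18 h at 37°C. Samples were immunoblotted with rabbit anti-NPC1, and isoforms were quantified by densitometry over four independent experiments.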

Data set [19] can be described thus: Aqueous solubility of the compound in pH 7.4 buffer. In kind it is physicochemical.
The target in data set [20] is Splicing factor 3B subunit 1 (Homo sapiens) (UniProt O75533). In words: Binding affinity to SAP155 in human GM18453 cells harboring NPC1 mutant assessed as increase in 120 kDa NPC1 protein expression at 50 nM pretreated for 48 hrs followed by PNGaseF addition and measured after overnight incubation by Western blot analysis. In kind it is cell-based. The essentials:
as §4

Calls of active or inactive are those of the source. No cut-off for these calls is given here.

Regarding `CO[C@H]([C@@H](C)[C@H]1O[C@]1(C)C[C@H](C)/C=C/C=C(\C)[C@H]1O[C@@H](CC(=O)O)CC[C@@H]1C)[C@@H](C)O`, the fold change (FC) in [1] was determined as 1.5. Moreover, the result in [2], in data set [8], in [16] and in data set [18] was inactive. Moreover, the Activity entry in [3] and in data set [4] was “Toxic” in each case. Besides, the Stability result in data set [5] and in data set [15] was “Stable” each time. In addition, the PB result in data set [6] and in [17] was “Active” in each case. Further, the result in data set [7], in data set [9], in data set [11], in data set [13] and in [20] was Active. Further, the MRT in data set [10] was determined as 4.53 h. Moreover, in data set [12], the permeability result is given as “Permeable”. In addition, the solubility entry in data set [14] and in data set [19] was “Soluble” throughout.
Turning to `COC(=O)C[C@H]1CC[C@H](C)[C@@H](/C(C)=C/C=C/[C@@H](C)C[C@@]2(C)O[C@@H]2[C@H](C)[C@@H](OC)[C@@H](C)O)O1`, in data set [8], the outcome was inactive. Moreover, the outcome in [13] was Active.
`COC(=O)C[C@H]1CC[C@H](C)[C@@H](/C(C)=C/C=C/[C@@H](C)C[C@@]2(C)O[C@@H]2[C@H](C)[C@@H](OC)[C@@H](C)OC(C)=O)O1`: the outcome in [8] was inactive. The outcome in [13] was Active.
On to `COC(=O)C[C@H]1CC[C@H](C)[C@@H](/C(C)=C/C=C/[C@@H](C)C[C@@]2(C)O[C@@H]2[C@H](C)[C@@H](OC)C(C)=O)O1`, for which, in [8], the outcome was inactive. Besides, the result in data set [13] was Active.
